Data on 42 molecules can be found in ChEMBL document CHEMBL3616382, “Catechols and 3-hydroxypyridones as inhibitors of the DNA repair complex ERCC1-XPF” (Bioorg Med Chem Lett, 2015).

For series [1], the target named is T1, DNA excision repair protein ERCC-1/DNA repair endonuclease XPF (Homo sapiens, UniProt P07992+Q92889).
T1 sequence (P07992 whole entry): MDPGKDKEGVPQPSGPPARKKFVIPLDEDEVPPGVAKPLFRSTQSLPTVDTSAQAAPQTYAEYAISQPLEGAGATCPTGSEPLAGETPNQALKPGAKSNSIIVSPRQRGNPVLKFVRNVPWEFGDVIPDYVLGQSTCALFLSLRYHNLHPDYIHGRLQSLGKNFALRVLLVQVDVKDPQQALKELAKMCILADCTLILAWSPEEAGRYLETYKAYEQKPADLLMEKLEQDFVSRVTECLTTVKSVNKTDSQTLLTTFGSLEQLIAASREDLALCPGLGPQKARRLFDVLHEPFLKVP
T1 sequence (Q92889 whole entry): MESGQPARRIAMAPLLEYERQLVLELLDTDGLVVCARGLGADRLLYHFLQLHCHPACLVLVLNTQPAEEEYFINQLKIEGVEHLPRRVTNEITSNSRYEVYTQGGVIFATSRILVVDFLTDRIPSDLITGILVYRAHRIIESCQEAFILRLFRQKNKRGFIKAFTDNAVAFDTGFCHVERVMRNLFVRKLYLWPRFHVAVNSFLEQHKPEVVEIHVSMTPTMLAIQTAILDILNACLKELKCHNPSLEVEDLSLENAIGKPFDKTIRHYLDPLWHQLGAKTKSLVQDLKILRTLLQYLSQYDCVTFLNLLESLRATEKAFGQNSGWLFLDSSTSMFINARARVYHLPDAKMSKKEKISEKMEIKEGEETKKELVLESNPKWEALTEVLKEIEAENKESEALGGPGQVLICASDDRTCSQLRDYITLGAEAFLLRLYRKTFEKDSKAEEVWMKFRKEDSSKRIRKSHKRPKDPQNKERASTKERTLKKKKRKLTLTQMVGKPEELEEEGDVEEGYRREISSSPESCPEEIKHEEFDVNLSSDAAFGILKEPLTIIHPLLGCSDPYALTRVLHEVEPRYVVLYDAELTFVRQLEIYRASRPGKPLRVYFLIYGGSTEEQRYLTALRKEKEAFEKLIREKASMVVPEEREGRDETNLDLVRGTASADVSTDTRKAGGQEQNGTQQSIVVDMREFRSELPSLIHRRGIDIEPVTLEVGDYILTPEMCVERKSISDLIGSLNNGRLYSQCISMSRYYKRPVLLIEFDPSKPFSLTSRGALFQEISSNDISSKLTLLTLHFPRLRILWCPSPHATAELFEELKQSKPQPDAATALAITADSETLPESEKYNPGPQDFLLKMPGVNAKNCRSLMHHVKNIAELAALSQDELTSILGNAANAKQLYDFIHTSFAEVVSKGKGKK
Description: Inhibition of ERCC1-XPF (unknown origin) by high-throughput fluorescence based in-vitro endonuclease assay. Format: protein-complex assay.

Series [2] deals with Flap endonuclease 1 (Homo sapiens, UniProt P39748). Nature of the series: Inhibition of FEN1 (unknown origin).
Flap endonuclease 1, sequence (P39748 whole entry): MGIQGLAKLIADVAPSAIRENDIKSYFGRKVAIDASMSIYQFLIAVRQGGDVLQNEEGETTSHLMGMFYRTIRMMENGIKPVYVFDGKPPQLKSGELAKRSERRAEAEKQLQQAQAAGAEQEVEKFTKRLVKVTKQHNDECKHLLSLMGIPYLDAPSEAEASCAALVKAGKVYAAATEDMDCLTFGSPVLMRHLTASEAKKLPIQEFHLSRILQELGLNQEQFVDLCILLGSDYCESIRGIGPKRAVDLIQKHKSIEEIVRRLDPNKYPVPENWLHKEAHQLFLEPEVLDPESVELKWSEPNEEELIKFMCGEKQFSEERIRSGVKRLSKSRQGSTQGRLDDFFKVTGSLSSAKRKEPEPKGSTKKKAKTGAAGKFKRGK
The target of series [3] is T2, Deoxyribonuclease-1 (Homo sapiens, UniProt P24855).
T2 sequence (P24855 whole entry): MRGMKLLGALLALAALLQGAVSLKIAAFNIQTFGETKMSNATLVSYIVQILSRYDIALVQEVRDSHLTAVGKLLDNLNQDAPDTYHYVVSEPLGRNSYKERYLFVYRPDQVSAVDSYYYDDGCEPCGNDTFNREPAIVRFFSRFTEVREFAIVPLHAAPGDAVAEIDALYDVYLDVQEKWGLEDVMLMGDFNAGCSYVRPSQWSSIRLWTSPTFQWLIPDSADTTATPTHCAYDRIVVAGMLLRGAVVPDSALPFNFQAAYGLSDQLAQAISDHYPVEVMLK
Nature of the series: Inhibition of DNAse1 (unknown origin).

The nature of series [4]: Lipophilicity, log D of the compound. In kind it is physicochemical. The note with it: octanol/water.
The subject of series [5] is HepG2. Description: Cytotoxicity against human HepG2 cells. In kind it is cell-based. The essentials: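 Hep-G2 cells exposed to compound at concentrations up to 10 μM; toxicity assessed.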
A short description of series [6]: Half life in mouse liver microsomes. Format: ADME.
Series [7] can be described thus: Half life in human liver microsomes. In kind it is ADME.
Series [8] can be described thus: Apparent permeability by PAMPA method. Format: physicochemical.
Series [9] has as its target T1, DNA excision repair protein ERCC-1/DNA repair endonuclease XPF. Nature of the series: Binding affinity to ERCC1-XPF (unknown origin) by SPR assay. Format: protein-complex assay.

Consider `Oc1ccc(-c2nc(Cc3ccc(Cl)cc3)no2)cc1O`, for which the IC50 was 7.8 µM in series [1], > 100 µM in series [2] and > 100 µM in series [3].
On to `O=C(COc1ccccc1)NCc1ccc(O)c(O)c1`, for which the half-inhibitory concentration (IC50) was 12.1 µM in [1], > 100 µM in series [2] and > 100 µM in series [3].
For `O=C(CNc1ccccc1)NCCc1ccc(O)c(O)c1`, the half-maximal inhibitory concentration (IC50) is 15.2 µM in series [1], > 100 µM in series [2] and > 100 µM in [3].
Molecule `CC(C)C(=O)NCc1ccc(O)c(O)c1` yielded an IC50 in series [1] of 24 µM.
The same measure, in the same setting: the value for `O=c1[nH]ccc(-c2ccc(F)cc2)c1O` was > 100 µM.
On to `O=C(Cc1ccccc1Cl)NCc1ccc(O)c(O)c1`, for which the results for the 50% inhibitory concentration (IC50) in [1], in series [2] and in series [3] were 0.8 µM, > 100 µM and > 100 µM, respectively.
Regarding `O=C(CCc1ccccc1)NCc1ccc(O)c(O)c1`, the IC50 was 7.3 µM in [1], > 100 µM in series [2] and > 100 µM in series [3].
Regarding `O=C(Cc1ccc(Cl)cc1Cl)N1CCc2cc(O)c(O)cc2C1`, the values for the IC50 in [1], in series [2] and in series [3] were 1 µM, > 100 µM and > 100 µM, respectively.
For `O=C(Cc1ccc(Cl)cc1Cl)NCc1cc(O)c(O)cc1F`, the 50% inhibitory concentration (IC50) in [1] was 1.1 µM; in series [2] it was > 100 µM; in series [3], > 100 µM.
`Cn1ncc2ccc(-c3c[nH]c(=O)c(O)c3)cc21`: the values for the 50% inhibitory concentration (IC50) in [1], in [2] and in series [3] were 14.6 µM, > 100 µM and > 100 µM, respectively.
With `O=c1[nH]cc(-c2cccc(-n3cccn3)c2)cc1O`, the half-maximal inhibitory concentration (IC50) in series [1] was 5.2 µM; in series [2] it was > 100 µM; in series [3], > 100 µM.
Consider `O=C(NCc1ccc(O)c(O)c1)c1ccccc1`, for which the results for the IC50 in [1], in [2] and in series [3] were 24.5 µM, > 100 µM and > 100 µM, respectively.
Turning to `CC(C(=O)NCc1ccc(O)c(O)c1)c1ccccc1` (stereo unspecified), the IC50 was 1.8 µM in series [1] and > 100 µM in [2].
For the molecule `CC(=O)Nc1ccc(-c2c[nH]c(=O)c(O)c2)cc1`, the IC50 in series [1] is 13.5 µM; in series [2], > 100 µM; in series [3], > 100 µM.
`O=C(CNc1ccccc1)N/N=C/c1ccc(O)c(O)c1`: the figures for the half-maximal inhibitory concentration (IC50) in series [1], in series [2] and in series [3] were 2 µM, > 100 µM and > 100 µM, respectively.
Consider `O=C(Cc1ccc(O)c(O)c1)NCc1ccc(Cl)cc1Cl`, for which the values for the half-inhibitory concentration (IC50) in series [1], in [2] and in series [3] were 0.74 µM, > 100 µM and > 100 µM, respectively.
As for `O=C(CNc1ccccc1)NCc1ccc(O)c(O)c1`, the IC50 in series [1] is 0.9 µM; in series [2] it was > 100 µM; in [3], > 100 µM.
Turning to `Oc1ccc(Cc2nc(-c3ccc(Cl)cc3)no2)cc1O`, the results for the concentration for half-maximal inhibition (IC50) in series [1], in [2] and in series [3] were 12.2 µM, > 100 µM and > 100 µM, respectively.
For the molecule `O=C(Cc1ccc(Cl)cc1Cl)NCc1ccc(O)c(O)c1Cl`, the IC50 in series [1] was 1.6 µM; in [2], > 100 µM; in [3], > 100 µM.
In the case of `O=c1[nH]cc(Br)cc1O`, the 50% inhibitory concentration (IC50) in [1] came to 24 µM.
Take `O=C(Cc1ccc(Cl)cc1Cl)NCc1c[nH]c(=O)c(O)c1`: half-maximal inhibition in [1] (IC50) was put at 100 µM.
As to `O=C(Cc1ccc(N2CCOCC2)cc1)NCc1ccc(O)c(O)c1`, the half-maximal inhibitory concentration (IC50) was 7.9 µM in series [1], > 100 µM in [2] and > 100 µM in series [3].
Consider `O=C(NCc1ccc(O)c(O)c1)C1(c2ccccc2)CCCCC1`, for which the half-maximal inhibitory concentration (IC50) in [1] is 1.6 µM; in series [2], > 100 µM.
Consider `O=c1[nH]c(-c2ccc(F)cc2)ccc1O`, for which, in series [1], the half-inhibitory concentration (IC50) turned out to be 55.2 µM.
As to `O=C(CNc1ccccc1)Nc1ccc(O)c(O)c1`, the 50% inhibitory concentration (IC50) in series [1] is 1.6 µM; in series [2], > 100 µM; in series [3], > 100 µM.
Molecule `O=C(Cc1cccnc1)NCc1ccc(O)c(O)c1` showed a half-inhibitory concentration (IC50) in [1] of 25.6 µM.
For the molecule `O=C(NCc1ccc(O)c(O)c1)Nc1ccc(Cl)cc1`, the IC50 is 4.8 µM in series [1], > 100 µM in series [2] and > 100 µM in series [3].
Consider `N#Cc1cccc(CC(=O)NCc2ccc(O)c(O)c2)c1`, for which, in series [1], the IC50 was 4 µM.
Regarding `Cn1cc(-c2ccc(F)cc2)cc(O)c1=O`, the half-inhibitory concentration (IC50) in [1] was > 100 µM.
`O=C1N(Cc2ccc(Cl)cc2)CCN1Cc1ccc(O)c(O)c1`: the IC50 in series [1] is 4.1 µM; in [2], > 100 µM; in series [3], > 100 µM.
The molecule `COc1ccc(CC(=O)NCc2ccc(O)c(O)c2)cc1` returned an IC50 in series [1] of 2.6 µM.
`O=S(=O)(Cc1ccc(Cl)cc1Cl)NCc1ccc(O)c(O)c1`: the IC50 in series [1] was 2.9 µM; in [2], > 100 µM; in series [3], > 100 µM.
In the case of `O=C(NCc1ccc(O)c(O)c1)C1CCCC1`, the IC50 is 24.6 µM in [1], > 100 µM in [2] and > 100 µM in series [3].
In the case of `O=C(Cc1ccccc1)NCc1ccc(O)c(O)c1`, the IC50 in series [1] is 13.3 µM; in series [2], > 100 µM; in [3], > 100 µM.
With `Cc1cccc(NCC(=O)N/N=C/c2cc(Br)c(O)c(O)c2Br)c1`, the IC50 in [1] was 33 µM; in series [2], > 100 µM; in series [3], > 100 µM.
In the case of `O=C(Cc1ccc(Cl)cc1)NCc1ccc(O)c(O)c1`, the results for the half-inhibitory concentration (IC50) in series [1], in series [2] and in series [3] were 1 µM, > 100 µM and > 100 µM, respectively.
Take `O=C(CC1CCCCC1)NCc1ccc(O)c(O)c1`: the values for the 50% inhibitory concentration (IC50) in series [1], in [2] and in [3] were 1.4 µM, > 100 µM and > 100 µM, respectively.
Regarding `CC(=O)N1CCN(CC(=O)NCc2ccc(O)c(O)c2)CC1`, the IC50 in series [1] and in series [3] was > 100 µM in each case.
Consider `O=c1[nH]cc(-c2ccc(F)cc2)cc1O`, for which the IC50 in series [1] was 8.7 µM; in [2], > 100 µM; in [3], > 100 µM. In [4], this molecule gave a logD of 2. Moreover, the Activity in series [5] was > 10 µM. Further, the half-life in series [6] and in [7] was > 6.67 h in each case. The Papp in series [8] is 4.4 ×10⁻⁶ cm/s. In series [9], this molecule showed a Kd of 3.5 µM.
With `O=c1[nH]cc(-c2ccc(F)c(Cl)c2)cc1O`, the IC50 in series [1] was 13.1 µM; in series [2] it was > 100 µM; in series [3], > 100 µM.
On to `O=C(NCc1ccc(O)c(O)c1)C1CCN(Cc2ccc(F)cc2)CC1`, for which the values for the half-maximal inhibitory concentration (IC50) in series [1], in series [2] and in series [3] were 5.8 µM, > 100 µM and > 100 µM, respectively.
Regarding `CN(Cc1ccc(O)c(O)c1)C(=O)Cc1ccc(Cl)cc1Cl`, the values for the 50% inhibitory concentration (IC50) in series [1], in series [2] and in series [3] were 0.8 µM, > 100 µM and > 100 µM, respectively.
